Neddyl block: blocks human cullin neddylation; hit rate 0.58% among 360,000; AID 651699; P61081+Q13564; TR-FRET cullin neddylation, biochemical; calls only at 25 µM; in the data active means inhibition above about 36%
FID counter: counter-screen for HCV NS3 helicase inhibitors: DNA intercalator displacement | DNA fluorescent intercalator displacement, fluorescence | inhibition, % at 7.9 µM | hit rate 0.17% among 290,000 | AID 1845; in the data active means inhibition above about 37%;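 further: 0% = vehicle and 100% = reference compound; higher means more ethidium bromide displaced from hairpin DNA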
RAD54 inh: RAD54 (human) branch migration inhibition | Q92698 | RAD54 Holliday junction branch migration, FAM/BHQ fluorescence | inhibition, % at 10.4 µM | hit rate 0.14% among 360,000 | AID 602329;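 active means mean normalized replicate activity at least 40 and at least half of replicates scoring 40 or more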;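 further: 0% = median of neutral control wells and 100% = median of positive control wells; inhibitors cause a drop in the FAM fluorescence signal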
UBC13 inh: inhibitors of human UBC13 polyubiquitin chain formation. TR-FRET. P61088. hit rate 0.47% among 330,000. inhibition, % at 20 µM; in the data active means inhibition above about 45%, passing the limit was not always enough
RAD52 inh: blocks human RAD52 DNA annealing | P43351 | recombinant RAD52 DNA annealing, FRET fluorescence | inhibition, % at 18.7 µM | hit rate 0.46% among 360,000;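 active means every replicate showing at least 50% inhibition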
Apaf1 inhib: inhibitors of human Apaf-1 apoptosome | O14727 | reconstituted apoptosome caspase-3 activity, DEVD-Rh110 fluorescence | inhibition, % at 20 µM | hit rate 0.71% among 330,000 | AID 489030; active means inhibition of at least 40% at 20 µM;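 further: plate controls were DMSO wells for no effect and DEVD-CHO caspase inhibitor wells for full effect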
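System: reconstituted apoptosome with Apaf-1, cytochrome c, caspase-9, procaspase-3, dATP; Signal: Rh110 fluorescence intensity; Schedule: 30 min compound preincubation, 50 min activation, room temperature; Reagent: cytochrome c trigger plus (Z-DEVD)2-Rh110 caspase-3 substrate.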
The depositor's hits bear a star; i = inactive; . = not tested or not shown; + = active, no number. Only some compounds are listed: those with a hit (about 1.6% of all), similar ones and a draw of the others.

SMILES	Neddyl block	FID counter	RAD54 inh	UBC13 inh	RAD52 inh	Apaf1 inhib
Nc1ccc(S(=O)(=O)NNC(=O)C(=O)NNc2ccccn2)cc1	i	0	-7	93*	-21	-7
CC(=O)Nc1cc(OC(C)=O)c2nonc2c1OC(C)=O	i	4	2	-39	.	98*
COc1cc(C(CCN2CCCC2)c2c(OC)cc(OC)c3ccc(=O)oc23)cc(OC)c1OC (stereo not given)	i	.	4	1	4	-1
CC(C)CC#Cc1ccc([C@@H]2[C@H](CO)N3CCCCN(C(=O)c4ccc5c(c4)OCO5)C[C@@H]23)cc1	.	.	-6	.	58*	.
C1=CC2c3ccccc3NC(c3ccncc3)C2C1 (stereo not given)	i	-11	-6	-20	.	49*
CC1OC(OC2C(Oc3c(-c4ccc(O)cc4)oc4cc(O)cc(O)c4c3=O)OC(COC3O[C@@H](C)[C@H](O)[C@@H](O)C3O)C(O)C2O)C(O)C(O)C1O (stereo not given in full)	i	.	-5	3	1	7
CC(=O)Nc1ccc(S(=O)(=O)Nc2ccccn2)cc1	i	16	.	-6	-7	0
Cc1cccn2c(=O)c3cc(C(=O)NC4CCCC4)c(=N)n(Cc4ccc(F)cc4)c3nc12	.	13	6	14	-72	26
COc1ccc2c3c([nH]c2c1)[C@H](CO)N(C(=O)CN1CCOCC1)CC31CCN(Cc2ccccc2)CC1	.	.	.	.	-2	.
COC(=O)c1ccc2nc(-c3cccc(Br)c3)c(Cc3ccccc3OC)n2c1	i	.	.	.	-71	.
CN(C)c1ccc(/C=C/c2ccc3c4ccccc4ccc3[n+]2-c2ccccc2)cc1	i	78*	74*	.	45	.
O=S(=O)(Nc1nc2ccccc2[nH]1)c1ccccc1	i	2	3	32	.	-6
CN(C)CC#Cc1ccc([C@@H]2[C@H](CO)N3CCCCN(C(=O)CN(C)C)C[C@@H]23)cc1	.	.	-1	.	88*	.
O=C(O)c1ccc(-n2cccc2/C=N\NC(=O)c2cc3cc(Br)ccc3o2)cc1	+	-27	-2	20	-11	-4
Cc1ccc(NC(=O)CSc2nc3ccccc3c(=O)n2CCCN2CCCCC2)cc1C	i	26	19	19	.	55*
CN1C(=O)c2cc(NC(=O)Nc3ccc(Cl)cc3)ccc2OC[C@@H]2O[C@H](CC(=O)NCCN3CCCCC3)CC[C@@H]21	.	.	18	.	54*	.
C[C@@H]1CN([C@@H](C)CO)C(=O)c2cc(NC(=O)NC3CCCCC3)ccc2O[C@@H](C)CCCCO[C@H]1CN(C)S(=O)(=O)c1cccs1	.	.	-4	.	.	.
COc1ccc(S(=O)(=O)N(C)C[C@H]2Oc3ccc(NC(=O)Cn4cnnn4)cc3CC(=O)N([C@H](C)CO)C[C@H]2C)cc1	.	.	-6	.	1	.
C[C@@H]1CCCCO[C@@H](CN(C)Cc2ccc(C(F)(F)F)cc2)[C@@H](C)CN([C@@H](C)CO)C(=O)c2cc(NC(=O)CCC(F)(F)F)ccc2O1	.	.	-13	.	-75	.
COc1ccc(NC(=O)NC[C@H]2CC[C@H]3[C@H](CN3Cc3ccccc3C(=O)O)O2)cc1	.	.	.	.	54*	.
COc1ccccc1NC(=O)Cc1cccc2ccccc12	i	-15	-5	-5	-9	12
CC(C)NC(=O)N(C)C[C@@H]1Oc2ccc(NS(=O)(=O)c3ccccc3)cc2CC(=O)N([C@@H](C)CO)C[C@H]1C	.	.	-1	.	4	.
C[C@H]1CN([C@@H](C)CO)C(=O)c2cccc(NC(=O)Nc3ccc4c(c3)OCO4)c2O[C@@H]1CN(C)Cc1ccncc1	.	.	0	.	2	.
Cc1cc(N2CCN(Cc3nc(-c4ccc(Cl)cc4)oc3C)CC2)cc(C)n1	i	8	-9	-3	6	-5
CO[C@H]1CN(C)C(=O)c2cc(NC(=O)Nc3c(C)noc3C)ccc2OC[C@@H](C)N(CCC(F)(F)F)C[C@@H]1C	.	.	7	.	1	.
COc1cccc(NC(=O)Nc2ccc3c(c2)OC[C@@H](C)NC[C@H](C)[C@@H](OC)CN(C)C3=O)c1	.	.	1	.	76*	.
CN(C)CC(=O)NC[C@H]1N[C@@H](CO)[C@H]1c1ccc(-c2cccc(C#N)c2)cc1	.	.	3	.	51*	.
O=C1CC(CC(=O)N/N=C/c2ccccc2[N+](=O)[O-])=NN1	i	-15	-2	-3	.	46*
Nc1nccnc1C(=O)OCC(=O)NCCc1ccc(S(N)(=O)=O)cc1	+	.	3	10	-12	-3
